WT yeast gro inh – growth inhibition of WT strain, primary screen, mitochondrial fusion inhibitor project, WT and mutant strains, chemical genetic. mitochondrial fusion phenotypic screen. inhibition, % at 10 µM. actives 2.1% (n = 190,000). AID 1362, 2008; in the data active = inhibition above about 58%; tested in S. cerevisiae
PMI activator – activators of human PMI, primary screen, biochemical, fluorescence intensity, near-Km mannose 6-phosphate; Mannose-6-phosphate isomerase (Homo sapiens), P34949; purified human PMI, coupled resazurin fluorescence, 20 min; active compounds read high; 1 = vehicle control, 0 substrate-free wells; activation factor at 20 µM; actives 0.005% (n = 190,000);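 active = activation factor of 2 or more at 20 µM, relative to plate controls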
Target sequence (P34949 whole entry, looked up): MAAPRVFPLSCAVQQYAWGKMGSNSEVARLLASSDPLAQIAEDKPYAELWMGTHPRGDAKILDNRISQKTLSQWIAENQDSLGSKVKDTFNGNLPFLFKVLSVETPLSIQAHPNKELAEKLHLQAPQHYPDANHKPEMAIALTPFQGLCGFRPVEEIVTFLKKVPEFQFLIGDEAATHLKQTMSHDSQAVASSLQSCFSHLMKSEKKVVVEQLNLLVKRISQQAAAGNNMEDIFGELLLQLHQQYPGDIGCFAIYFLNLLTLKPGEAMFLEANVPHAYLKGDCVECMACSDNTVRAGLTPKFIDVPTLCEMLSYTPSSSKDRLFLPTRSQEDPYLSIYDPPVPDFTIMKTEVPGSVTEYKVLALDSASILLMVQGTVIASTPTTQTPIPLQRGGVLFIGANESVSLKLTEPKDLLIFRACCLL
L major viab – Leishmania major promastigote growth inhibition, primary screen | inhibition, % at 10 µM | actives 9% (n = 200,000) | AID 1063, 2008 | Leishmania major promastigotes, resazurin fluorescence viability; in the data active = inhibition above about 50%;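 note: promastigotes grown with compound for 44 hours at 28 °C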
PMI act hi M6P – human PMI activators, high substrate, primary screen, biochemical, fluorescence intensity, near-saturating mannose 6-phosphate; actives 0.34% (n = 190,000); coupled PMI enzyme assay, resazurin fluorescence, 20 min; active compounds read high; 1 = untreated enzyme, 0 = substrate-free blank; activation factor at 20 µM;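 active = activation factor of 2 or more at 20 µM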
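Test system: human phosphomannose isomerase with PGI, G6PDH, diaphorase coupling enzymes / Doses: 20 µM compound, 1% DMSO / Times: enzyme reaction with compound 20 min at room temperature / Measured by: Diaphorase-driven resazurin-to-resorufin fluorescence, excitation 544, emission 590 nm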
Diaph act CS – compounds boosting diaphorase resazurin reduction – biochemical, uHTS, resorufin fluorescence, counter-screen for diaphorase-coupled primary assays, primary screen. actives 0.005% (n = 190,000). AID 1229, 2008. activation factor at 20 µM. Diaphorase/resazurin coupled assay, 16 min; active compounds read high; 1 = vehicle wells, 0 = NADH-free wells;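 active = diaphorase activity raised at least twofold by the compound at 20 µM; inactive = activation factor below 2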
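Test system: Clostridium kluyveri diaphorase, purified enzyme. Buffer or medium: 50 mM HEPES pH 7.4 buffer plus MgCl2 and Tween 20. Also added: 0.114 mM NADH and 0.1 mM resazurin, final amounts. Dosing: compound 20 µM once, DMSO 1%. Schedule: 16 min enzyme reaction, ambient temperature. Detection: fluorescence of resorufin, 544 nm excitation, 590 nm emission.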
Of the large screens only hits and unclear results are named; the others gave an inactive call. Sampled rows, rich in hits. Any-hit rate of the full collection: about 10%.

CCc1ccc(NS(=O)(=O)c2cccc3nonc23)cc1	none
O=C(COC(=O)c1ccc([N+](=O)[O-])s1)Nc1ccccc1	WT yeast gro inh 70
CCOC(=O)N1CCC(N2CCN(S(=O)(=O)c3ccc(Cl)cc3)CC2)CC1	L major viab 95
Cc1nc2cc(N3CCCCC3)c(NC(=O)c3ccncc3)cc2c(=O)n1Cc1ccc(Cl)cc1	none
Cc1ccc(S(=O)(=O)n2c3ccc(Cl)cc3c3nc(C)sc32)cc1	WT yeast gro inh 64
CCC(=O)NC(=S)NNC(=O)c1ccc(O)cc1	none (no result: PMI activator, PMI act hi M6P, Diaph act CS)
CC(=O)c1ccc(Nc2ccc(-c3ccccc3F)nn2)cc1	none
COc1cc(/C=N/NC(=S)NCCN2CCOCC2)ccc1O	none
CCC(C)(C)n1nnnc1C(c1ccc2ncccc2c1)N1CCCCCC1 (stereo not drawn)	none
Cc1cccc(NC(=O)c2ccc(CN3CCc4ccccc4C3)cc2)c1C	L major viab 57
COc1ccc(NC(=S)N2CCN(Cc3ccccc3)CC2)cc1	none
CC(C)(C)c1ccc(C(=O)Nc2ccc(NC(=O)C(=O)O)cc2)o1	none
Cc1cc(NC(=O)CCN2C(=O)C3C4C=CC(C4)C3C2=O)ccc1Br (stereo not drawn)	none
COc1ccc(C(C(=O)NC2CCCCC2)N(C(=O)CCl)c2cccc(Cl)c2)cc1 (stereo not drawn)	L major viab 100
Cc1ccc(NS(=O)(=O)c2cc(C(=O)Nc3cccc(N(C)S(C)(=O)=O)c3)ccc2C)c(C)c1	L major viab 69.1
CCOC(=O)c1ccc(CNCc2ccc(Br)cc2)cc1	none
CCC1Oc2ccc(C)cc2N(CC(=O)NCc2cccs2)C1=O (stereo not drawn)	none
CCn1c(CCNC(=O)c2ccc(OC)cc2)nnc1SCc1ccc(Cl)cc1Cl	L major viab 91.1
CC(=O)Nc1ccc2c(CSc3nnc(-c4cccnc4)n3-c3ccc(C)cc3C)cc(=O)oc2c1	L major viab 56.9
O=C(CCn1nnc2ccccc21)Nc1nnc(COc2ccccc2F)s1	none (no result: WT yeast gro inh)
COc1ccc(OC)c(Nc2cc(C)nc3ccccc23)c1	L major viab 71
CCOC(=O)CC(NS(=O)(=O)Cc1ccccc1)c1ccc(C)cc1 (stereo not drawn)	L major viab 59
O=C(NCCCN1CCOCC1)c1csc2c1CCCC2	L major viab 85
COc1ccc(C(=O)N/N=C(\c2ccccc2)c2ccccn2)cc1	WT yeast gro inh 68.0, L major viab 99.6
Cn1c(=NC(=O)CCl)sc2ccccc21	L major viab 84
Cc1ccc(-n2c(-c3ccco3)n[nH]c2=S)cc1	none
O=c1c(Cl)c(N/N=C/c2ccc(Br)cc2)cnn1-c1ccccc1	none
CCOc1ccc(OCCOCCN2CCOCC2)cc1	L major viab 93.6
Cc1nn(-c2ccccc2)c(C)c1NC(=O)c1ccc(S(=O)(=O)N2CCCC2)cc1	WT yeast gro inh 74
COc1cc(/C=N/NC(=O)c2ccc(C)nc2)cc([N+](=O)[O-])c1O	none
COc1ccc(Nc2cc(C)nc(N3CCOCC3)n2)cc1	none
COC(=O)/C(C#N)=C1/C=Cc2ccccc2N1	none
O=C(OCn1ncc(Cl)c(Cl)c1=O)c1ccc(C(F)(F)F)cc1	none
CCOc1ccccc1N1CCN(C(=O)c2ccc3[nH]c4c(c3c2)CCCC4)CC1	WT yeast gro inh 58
CN(C)CCN=Cc1c(O)n(Cc2ccc3c(c2)OCO3)c(=O)c2ccccc12	L major viab 73.7
CCC(C)(C)n1nnnc1C(c1cccc(C#N)c1)N1CCN(c2cccc(C)c2C)CC1 (stereo not drawn)	L major viab 76
COC(CNC(=O)C1CCCN(S(=O)(=O)c2c(C)noc2/C=C/c2cccs2)C1)OC (stereo not drawn)	none
CCn1c(/C=C/c2ccccc2)nc2ccccc21	L major viab 77
CN(C)S(=O)(=O)Nc1ccccc1F	none
CN=CC1=C(O)c2ccccc2C1=O	none
COC(=O)C1=C(C)N(c2ccccc2)C(=S)NC1c1ccccc1C(F)(F)F (stereo not drawn)	L major viab 70
COCCNCCOc1ccccc1-c1ccccc1	L major viab 85
CCN1/C(=C/c2ccc3cc(C)ccc3[n+]2CC)Sc2ccccc21	L major viab 100
CCCCOc1cc(C)nc(NCc2ccccc2)n1	none
O=[N+]([O-])c1nn(-c2ccccc2)n(O)c1=NCc1ccc2c(c1)OCO2	none
CC(OC(=O)Cc1n[nH]c(=O)c2ccccc12)C(=O)Nc1cccc([N+](=O)[O-])c1 (stereo not drawn)	none
CC1CN(CC(O)COCc2ccc3c(c2)OCO3)CC(C)O1 (stereo not drawn)	L major viab 69
CCCCOC(=O)c1ccc(NC(=O)C(=O)NCc2ccco2)cc1	none
COc1ccc2ncc(S(=O)(=O)c3ccccc3)c(N3CCN(c4ccccc4)CC3)c2c1	L major viab 99
CCNc1cc(N2CCN(S(=O)(=O)c3ccc4c(c3)CCCC4)CC2)ccc1[N+](=O)[O-]	none
Cc1ccc(C(=O)NS(=O)(=O)c2ccccc2)cc1	none (no result: PMI activator, PMI act hi M6P, Diaph act CS)
CCOC(=O)C1(CCOC)CCN(Cc2cnc(-c3cccc(C)c3)nc2)CC1	none
COc1ccc(/C=C/C(O)=C2/C(=O)N(C)C3(C)CC2c2ccccc2O3)cc1 (stereo not drawn)	L major viab 79.9
CCC(C)n1c(/C=C/c2ccccc2)nc2ccccc21 (stereo not drawn)	L major viab 93
Cc1nnc(N2CCN(C)CC2)c2nn(-c3ccc(Cl)cc3)c(C)c12	none (no result: WT yeast gro inh, PMI activator, PMI act hi M6P, Diaph act CS)
COc1ccc(C(=O)/C=C/c2ccc(N3CCCCC3)c([N+](=O)[O-])c2)cc1	none
COc1ccc(C(=O)/C=C/c2ccccc2F)c(OC(=O)c2ccc([N+](=O)[O-])cc2)c1	L major viab 91.2
CCC(=O)c1c[nH]c(C(=O)NCc2ccco2)c1	none
Cc1nc(NC(=O)/C=C/c2ccccc2)sc1C(=O)N1CCCCC1	none
CN(CCOCCOc1ccc(Cl)cc1Br)Cc1ccccc1	L major viab 87
Cc1ccccc1N1Cc2ccccc2C1	PMI act hi M6P 2.2
COc1ccc(C2C3C(C)=NN=C3CC(C)(O)C2C(C)=O)cc1 (stereo not drawn)	none
CCOCCCNCc1cccc(OCc2ccc(F)cc2)c1	L major viab 99
COc1ccc(CN2C(=O)NC3(CCCC3)C2=O)cc1F	none
COc1ccc(-c2n[nH]c(C)c2-c2ccc(Cl)cc2)c(O)c1	none

Screening results: PubChem BioAssay, several laboratories
